Test results taken from ChEMBL document CHEMBL1145777 (J Med Chem, 2003).
pKi: −log10 of the molar value.

How the values were obtained:
Mu-type opioid receptor = Mu-type opioid receptor (Cavia porcellus, UniProt P97266); assay: Binding affinity towards Opioid receptor mu 1 from guinea pig brain using [3H]DAMGO as radioligand
[1] = biological target: Kappa-type opioid receptor (Cavia porcellus) (UniProt P41144); assay: Ratio of binding affinity of Opioid receptor kappa 1 to Opioid receptor mu 1 to Opioid receptor delta 1; kappa:mu:delta = 45:12:1
[2] = biological target: Kappa-type opioid receptor (Cavia porcellus, UniProt P41144); assay: Binding affinity towards Opioid receptor kappa 1 from guinea pig brain using [3H]U-69593 as radioligand
Summary of the method: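 Uses 1 nM [3H]U69,593 with guinea pig brain membrane protein (500 µg), 12 concentrations, 50 mM Tris-HCl pH 7.5, 60 min at 25 °C. Nonspecific binding with 10 µM naloxone. Filters pre-soaked in 0.1% polyethylenimine; bound label counted.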

[3] = Binding affinity towards Opioid receptor delta 1 from guinea pig brain using [3H]naltrindole as radioligand
[4] = biological target: Kappa-type opioid receptor (Cavia porcellus) (UniProt P41144); assay: Ratio of binding affinity of Opioid receptor kappa 1 to Opioid receptor mu 1 to Opioid receptor delta 1; kappa:mu:delta = 13:10:1
[5] = biological target: Kappa-type opioid receptor (Cavia porcellus) (UniProt P41144); assay: Ratio of binding affinity of Opioid receptor kappa 1 to Opioid receptor mu 1 to Opioid receptor delta 1; kappa:mu:delta = 4:3:1
[6] = biological target: Kappa-type opioid receptor (Cavia porcellus) (UniProt P41144); assay: Ratio of binding affinity of Opioid receptor kappa 1 to Opioid receptor mu 1 to Opioid receptor delta 1; kappa:mu:delta = 36:14:1
[7] = biological target: Kappa-type opioid receptor (Cavia porcellus) (UniProt P41144); assay: Ratio of binding affinity of Opioid receptor kappa 1 to Opioid receptor mu 1 to Opioid receptor delta 1; kappa:mu:delta = 5:3:1

Chain of Kappa-type opioid receptor (Cavia porcellus) (P41144 whole entry): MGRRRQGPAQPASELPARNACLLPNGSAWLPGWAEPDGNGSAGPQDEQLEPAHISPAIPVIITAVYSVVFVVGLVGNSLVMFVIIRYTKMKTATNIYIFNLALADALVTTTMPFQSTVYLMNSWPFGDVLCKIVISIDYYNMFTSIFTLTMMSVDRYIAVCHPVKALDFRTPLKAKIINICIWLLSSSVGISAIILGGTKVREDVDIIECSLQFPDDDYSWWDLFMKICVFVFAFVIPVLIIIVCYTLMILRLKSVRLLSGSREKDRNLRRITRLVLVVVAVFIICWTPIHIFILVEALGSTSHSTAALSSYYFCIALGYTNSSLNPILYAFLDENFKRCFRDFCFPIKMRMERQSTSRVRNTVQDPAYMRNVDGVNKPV
Chain of Kappa-type opioid receptor (P41144 whole entry): as above
Chain of Mu-type opioid receptor (P97266 whole entry): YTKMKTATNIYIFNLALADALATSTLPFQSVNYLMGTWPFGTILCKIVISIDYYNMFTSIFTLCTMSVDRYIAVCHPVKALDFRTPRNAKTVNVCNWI

**Q.** With `COc1ccccc1Nc1ccc2c(c1)[C@@]1(C)CCN(CC3CC3)C(C2)[C@@H]1C` as the molecule, how does the pKi (Mu-type opioid receptor) read?
**A.** 8.07

**Q.** What about the Ratio [1] of the same molecule?
**A.** 45

**Q.** And the pKi [2]?
**A.** 8.66

**Q.** With `C[C@H]1C2Cc3ccc(N(C)Cc4ccccc4)cc3[C@@]1(C)CCN2CC1CC1` as the molecule, how does the pKi [3] read?
**A.** 6.24

**Q.** What about the Ratio [4] of the same molecule?
**A.** 13

**Q.** With `C[C@H]1C2Cc3ccc(Nc4ccc(C(C)(C)C)cc4)cc3[C@@]1(C)CCN2CC1CC1` as the molecule, how does the pKi (Mu-type opioid receptor) read?
**A.** 7.74

**Q.** And the pKi [2]?
**A.** 7.85

**Q.** What about the Ratio [5] of the same molecule?
**A.** 4

**Q.** With `C[C@H]1C2Cc3cc4cc[nH]c4cc3[C@@]1(C)CCN2CC1CC1` as the molecule, how does the pKi (Mu-type opioid receptor) read?
**A.** 7.74

**Q.** And the Ratio [6]?
**A.** 36

**Q.** And the pKi [2]?
**A.** 8.15

**Q.** With `C[C@H]1C2Cc3ccc(Nc4ccc(Cl)c(Cl)c4)cc3[C@@]1(C)CCN2CC1CC1` as the molecule, how does the pKi (Mu-type opioid receptor) read?
**A.** 8.08

**Q.** And the pKi [2]?
**A.** 8.24

**Q.** And the Ratio [7]?
**A.** 5
